# PubChem BioAssay
# The source made the active and inactive calls. Rule as the data show it, unless noted: active = inhibition above about 30%; inactive = the rest. Peptide text beside a SMILES is read from it. * marks the point of attachment. Boc = CC(C)(C)OC(=O)*
# Legend:
# [1] = SK-BR-3 cell growth inhibitors, pilot screen, 24 h, human (AID 572;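 active = viability at or below 10% of carrier control in both of two separate runs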;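 also: compound exposure lasted between 18 and 24 h rather than exactly 24 h; 100% = carrier-treated control wells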); details: SK-BR-3 viability, CellTiter-Glo luminescence, at 10 µM, stronger effect = lower value
# [2] = HUVEC growth inhibition – cell-based, human, primary screen (AID 575;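 active = viability at or below 30% in both replicate assays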;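 also: 100% = median of untreated cell wells with 0.1% DMSO on each plate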); details: HUVEC proliferation, CellTiter-Glo luminescence, 72 h; at 10 µM; stronger effect = lower value
# Summary of the method: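 Test system: primary human umbilical vein endothelial cells. Quantity: 1250 cells/well. Compound: single 10 µM dose, 0.1% DMSO, from 5x medium stock. Timing: 72 h treatment at 37 °C. Detection: ATP-based CellTiter-Glo luminescent read. Benchmarks: vehicle and MePR control wells. Format: 384-well plates coated with collagen.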
# [3] = growth inhibitors of H69AR lung tumor, primary screen, human, duplicate replicates (AID 580;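 active = viability at or under a set limit in both replicates, limit being median viability minus 3 SD, cut at about 48% in these data, passing the limit was not always enough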;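 also: 100% = mean luminescence of untreated wells and 0% = no signal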); details: H69AR lung tumor cells viability, ATP luminescence, 72 h; at 10 µM; stronger effect = lower value
# [4] = reversal of MRP1-mediated doxorubicin resistance, pilot screen, H69AR cells, doxorubicin co-treatment (AID 601;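 active = viability loss from added drug above about 55%, and viability with drug at most 40%, in both replicates, limit read from the data, passing the limit was not always enough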); details: CellTiter-Glo, 72 h, at 10 µM; for differential viability (reversal): stronger effect = higher value
# [5] = 384-well plate pilot, post-Golgi transport modulator project, inhibition of yeast transport mutant growth (AID 636; in the data active = inhibition above about 31%); details: absorbance 615 nm, about 18 h, stronger effect = higher value
# [6] = growth suppression of yeast trafficking mutant, preliminary HTS, modulators of trafficking downstream of Golgi apparatus project, 1536-format plate, OD 615 nm (AID 637); details: yeast transport mutant growth, absorbance 615 nm, 18 h; stronger effect = higher value
# [7] = H69AR cells + 2 uM doxorubicin, measured here: viability with 2 uM doxorubicin, stronger effect = lower value
# [8] = H69AR cells, compound alone cytotoxicity
Structure (SMILES),viability [1],viability [2],viability [3],differential viability (reversal) ([4]; H69AR cells + 2 uM doxorubicin),"viability [4, 7] [%]","viability [4, 8] [%]",inhibition [5],inhibition [6]
Cc1cc(NC(=O)c2ccccc2)ncc1NC(=O)c1ccco1,94% (inactive),96.2% (inactive),109% (inactive),9.27% (inactive),99.9,109,-4.42% (inactive),0.32% (inactive)
CN(C(=O)c1ccccn1)c1nnc(-c2cccnc2)s1,97% (inactive),90.6% (inactive),111% (inactive),17.8% (inactive),93.5,111,-5.07% (inactive),-2.26% (inactive)
CCOC(=O)N1CCC(NC(=O)Cn2cc3c(n2)CCC(C)C3)CC1 (stereo not drawn),128% (inactive),93% (inactive),98.7% (inactive),3% (inactive),95.7,98.7,-1.64% (inactive),18.7% (inactive)
c1ccc(Cc2nn3c(Cn4cnc5ccccc54)nnc3s2)cc1,128% (inactive),78.9% (inactive),85.8% (inactive),3.46% (inactive),82.3,85.8,-5.34% (inactive),-0.65% (inactive)
Cn1c(=O)c2[nH]cnc2n(C)c1=O,101% (inactive),107% (inactive),97.4% (inactive),5.22% (inactive),92.1,97.4,-1.3% (inactive),-2.83% (inactive)
CCOC(=O)C(C(C)=O)c1nc(C)nc2c1nnn2Cc1ccccc1Cl (stereo not drawn),58% (inactive),71.7% (inactive),79.4% (inactive),-9.73% (inactive),89.1,79.4,1.08% (inactive),-2.18% (inactive)
CCCC1(CCC)NC(=O)NC1=O,121% (inactive),94.7% (inactive),98.2% (inactive),0.09% (inactive),98.1,98.2,-0.26% (inactive),0.66% (inactive)
Cc1ccc(S(=O)(=O)NC(C)C(=O)Nc2ccc(C(N)=O)cc2)cc1 (stereo not drawn),81% (inactive),88.4% (inactive),100% (inactive),4.08% (inactive),96,100,-0.27% (inactive),-5.81% (inactive)
C/C=C(\CS(=O)(=O)c1ccccc1)S(=O)(=O)c1ccccc1,110% (inactive),85.1% (inactive),6.84% (active),-0.38% (inactive),7.22,6.84,-0.91% (inactive),-4.26% (inactive)
O=c1oc2cc(O)ccc2c2oc3cc(O)ccc3c12,108% (inactive),85.1% (inactive),99.4% (inactive),6.57% (inactive),92.8,99.4,-5.19% (inactive),5.17% (inactive)
Cc1cc(C)n(-c2nc3sc4c(c3c3nnc(SCC(N)=O)n23)CC(C)(C)OC4)n1,84% (inactive),97.4% (inactive),90.7% (inactive),3.85% (inactive),86.8,90.7,0.68% (inactive),-3.87% (inactive)
CC(=O)N=c1sc(S(N)(=O)=O)nn1C,84% (inactive),77.6% (inactive),93.9% (inactive),21.1% (inactive),72.8,93.9,0.39% (inactive),3.17% (inactive)
CC1=C(C(=O)N2CCOCC2)C(c2ccccc2F)C2=C(CCCC2=O)N1 (stereo not drawn),110% (inactive),104% (inactive),98.8% (inactive),-2.68% (inactive),101,98.8,-2.88% (inactive),0.91% (inactive)
CC(C)CC(NC(=O)OC(C)(C)C)C(=O)NC(C(=O)N1CCCC1C(N)=O)C(C)C (stereo not drawn) (Boc-Leu-Val-Pro-NH2; configuration not given here),103% (inactive),101% (inactive),111% (inactive),17.5% (inactive),93.8,111,0.78% (inactive),-4.1% (inactive)
O=C(c1cnc2sccn2c1=O)N1CCc2ccccc2C1,95% (inactive),95.7% (inactive),104% (inactive),7.95% (inactive),96.2,104,-2.8% (inactive),-4.36% (inactive)
Nn1c(SCC(=O)NC2CCCCC2)nnc1-c1ccc(Cl)cc1,89% (inactive),104% (inactive),91.6% (inactive),8.96% (inactive),82.7,91.6,-6.16% (inactive),3.71% (inactive)
O=C(CN1C(=O)NC2(CCCCC2)C1=O)Nc1ccc(S(=O)(=O)N2CCOCC2)cc1,124% (inactive),98.3% (inactive),96.3% (inactive),13.6% (inactive),82.7,96.3,-3.38% (inactive),3.77% (inactive)
CC1=NS(=O)(=O)c2cc(Cl)ccc2N1,119% (inactive),89.4% (inactive),94.4% (inactive),7.28% (inactive),87.1,94.4,-1.17% (inactive),4.67% (inactive)

Structure (SMILES),viability [1],viability [2],viability [3],differential viability (reversal) ([4]; H69AR cells + 2 uM doxorubicin),"viability [4, 7] [%]","viability [4, 8] [%]",inhibition [5],inhibition [6]
Cc1cc(/C=N\O)c(C)n1-c1ccncc1,120% (inactive),83.8% (inactive),91.4% (inactive),-5.03% (inactive),96.4,91.4,-7.26% (inactive),-0.32% (inactive)
Cc1nn(-c2nc3ccccc3[nH]2)c(N)c1-c1ccccc1,97% (inactive),62.5% (inactive),41.3% (active),-27.6% (inactive),68.9,41.3,11.6% (inactive),2.7% (inactive)
Cc1onc(-c2ccccc2)c1C(=O)Nc1sc2c(c1C(N)=O)CCC2,88.5% (inactive),53.5% (inactive),62.1% (inactive),-20.8% (inactive),82.8,62.1,-1.71% (inactive),-1% (inactive)
COc1ccc(CNc2oc(-c3cccc4ccccc34)nc2C#N)cc1,85% (inactive),95.5% (inactive),96.9% (inactive),-4.35% (inactive),101,96.9,-4.93% (inactive),-0.18% (inactive)
COc1ccc(-c2noc(CSc3nc4ccccc4c(=O)n3-c3ccccc3)n2)cc1OC,69% (inactive),110% (inactive),87.1% (inactive),6.39% (inactive),80.7,87.1,-9.04% (inactive),-0.55% (inactive)
CN(C)CC(C(=O)c1ccccc1)c1ccccc1 (stereo not drawn),30.5%,53.4% (inactive),1.17% (active),-0.515% (inactive),1.68,1.17,2.95% (inactive),-4.33% (inactive)
CC(=O)Nc1c(O)n(C)c2ccccc12,65% (inactive),103% (inactive),96.3% (inactive),-14.5% (inactive),111,96.3,-5.75% (inactive),4.55% (inactive)
CN(C)c1ccc(C=NCC2(O)CCOC(C)(C)C2)cc1 (stereo not drawn),91% (inactive),91.8% (inactive),89.2% (inactive),0.32% (inactive),88.9,89.2,-7.67% (inactive),3.27% (inactive)
COc1ccc(-c2nnnn2C)cc1S(=O)(=O)NCc1ccccc1,93.5% (inactive),117% (inactive),95.7% (inactive),4.64% (inactive),91.1,95.7,-0.26% (inactive),-2.17% (inactive)
CCc1ccc(Nc2cc(=O)n(C3CCCCC3)c(=O)[nH]2)cc1,136% (inactive),44% (inactive),18.3% (active),-32.1% (inactive),50.4,18.3,-3.65% (inactive),-13% (inactive)
CCOc1ccc(S(=O)(=O)Nc2ccc(Cl)cn2)c(C)c1C,121% (inactive),91% (inactive),87.6% (inactive),-2.8% (inactive),90.4,87.6,-5.06% (inactive),4.43% (inactive)
CCc1nc(SCc2cc(Cl)ccc2OC)n[nH]1,99% (inactive),94.2% (inactive),94.7% (inactive),-11.5% (inactive),106,94.7,-0.68% (inactive),-6.55% (inactive)
CC1CN(CC(O)COc2ccccc2C(C)(C)C)CC(C)O1 (stereo not drawn),130% (inactive),114% (inactive),78% (inactive),-11.3% (inactive),89.3,78,-0.26% (inactive),0.49% (inactive)
COc1ccc(OC)c(S(=O)(=O)N2CCC(C(=O)NCc3ccccc3OC)CC2)c1,101% (inactive),97.5% (inactive),103% (inactive),-0.525% (inactive),103,103,0.55% (inactive),-4.03% (inactive)
CC1=C(/C=C/C(C)=C/C=C/C(C)=C/C(=O)O)C(C)(C)CCC1,84% (inactive),83.7% (inactive),104% (inactive),2% (inactive),102,104,0.91% (inactive),8.67% (inactive)
NC(=O)c1c(NC(=O)Cc2cccs2)sc2c1CCC2,103% (inactive),97.3% (inactive),94.3% (inactive),3.05% (inactive),91.3,94.3,-0.27% (inactive),-6.94% (inactive)
CC(=O)Nc1nc2c(c3c1c(=O)oc1ccccc13)CC(C)CC2 (stereo not drawn),123% (inactive),85.1% (inactive),92.1% (inactive),4.96% (inactive),87.1,92.1,-1.04% (inactive),-2.79% (inactive)
O=C(Nc1ccccc1-c1ccccc1)NC1CCN(C(=O)N2CCOCC2)CC1,108% (inactive),95.9% (inactive),103% (inactive),3.68% (inactive),99.5,103,-3.29% (inactive),4.03% (inactive)
